Test results as given in ChEMBL document CHEMBL1641468, “Synthesis of modified siRNA bearing C-5 polyamine-substituted pyrimidine nucleoside in their 3'-overhang regions and its RNAi activity” (Bioorg Med Chem Lett, 2011).
Calls of active or inactive are those of the source. The calls are words filed in the database; no cut-off is given here.

Columns and labels:
[1] = Chemical stability of the compound in presence of snake venom phosphodiesterase after 30 mins by RP-HPLC analysis; format: physicochemical; details: 0.5 h
In short: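 Each oligoribonucleotide (0.8 nmol) incubated with snake venom phosphodiesterase, a 3'-exonuclease (0.01 U), in 200 mM Tris–HCl pH 8.0 with 100 mM MgCl₂ at 37 °C for 5 and 30 min; mixtures analysed by RP-HPLC, remaining full-length RNA expressed as fraction of total RNA from chromatogram peak areas.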

[2] = target: T1, Hepatocyte nuclear factor 4-alpha (Homo sapiens) (UniProt P41235); assay: Inhibition of HNF4alpha mRNA expression in human HepG2 cells after 24 hrs by RT-PCR analysis; format: cell-based; details: in the assay text read “after 48 hrs” for “after 24 hrs”
T1 sequence (whole entry): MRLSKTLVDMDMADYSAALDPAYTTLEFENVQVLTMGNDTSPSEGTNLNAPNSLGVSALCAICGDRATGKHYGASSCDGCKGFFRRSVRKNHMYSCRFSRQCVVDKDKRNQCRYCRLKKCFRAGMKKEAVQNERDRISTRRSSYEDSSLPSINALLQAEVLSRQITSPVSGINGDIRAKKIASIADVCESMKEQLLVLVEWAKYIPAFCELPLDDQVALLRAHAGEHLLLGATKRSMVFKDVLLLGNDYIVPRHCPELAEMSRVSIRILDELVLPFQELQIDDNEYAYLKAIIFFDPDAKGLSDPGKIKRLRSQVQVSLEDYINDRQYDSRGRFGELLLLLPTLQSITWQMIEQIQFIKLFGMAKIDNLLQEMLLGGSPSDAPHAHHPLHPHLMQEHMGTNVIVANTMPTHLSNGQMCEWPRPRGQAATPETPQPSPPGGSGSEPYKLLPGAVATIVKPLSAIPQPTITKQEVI
In short: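 HepG2 cells were grown in DMEM with 5% FBS at 37 °C and transfected with siRNA using a transfection reagent. After 24 h at 37 °C, the medium was changed to DMEM with 10% FBS and cells were incubated a further 24 h. Total RNA was reverse-transcribed for real-time PCR (40 cycles). HNF4α mRNA was normalized to GAPDH by ΔΔCt and expressed relative to nonsense control siRNA, using the mean Ct of duplicate PCRs from independent cells.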

[3] = target: T1, Hepatocyte nuclear factor 4-alpha (Homo sapiens); assay: Inhibition of HNF4alpha mRNA expression in human HepG2 cells after 24 hrs by real-time RT-PCR

Row | Compound | Stability [1] | Activity [2] | Activity [3]
1 | Cc1cn([C@H]2C[C@H](OP(=O)(O)OC[C@H]3O[C@@H](n4cc(CC(=O)NCCN(CCN)CCN)c(=O)[nH]c4=O)C[C@@H]3O)[C@@H](COP(=O)(O)O[C@@H]3[C@H](O)[C@@H](COP(=O)(O)O[C@H]4[C@@H](O)[C@H](n5cnc6c(N)ncnc65)O[C@@H]4COP(=O)(O)O[C@H]4[C@@H](O)[C@H](n5ccc(N)nc5=O)O[C@@H]4COP(=O)(O)O[C@H]4[C@@H](O)[C@H](n5cnc6c(N)ncnc65)O[C@@H]4COP(=O)(O)O[C@@H]4[C@H](O)[C@@H](COP(=O)(O)O[C@@H]5[C@H](O)[C@@H](COP(=O)(O)O[C@H]6[C@@H](O)[C@H](n7ccc(=O)[nH]c7=O)O[C@@H]6COP(=O)(O)O[C@@H]6[C@H](O)[C@@H](COP(=O)(O)O[C@@H]7[C@H](O)[C@@H](COP(=O)(O)O[C@H]8[C@@H](O)[C@H](n9ccc(=O)[nH]c9=O)O[C@@H]8COP(=O)(O)O[C@@H]8[C@H](O)[C@@H](COP(=O)(O)O[C@H]9[C@@H](O)[C@H](n%10ccc(N)nc%10=O)O[C@@H]9COP(=O)(O)O[C@@H]9[C@H](O)[C@@H](COP(=O)(O)O[C@H]%10[C@@H](O)[C@H](n%11ccc(=O)[nH]c%11=O)O[C@@H]%10COP(=O)(O)O[C@@H]%10[C@H](O)[C@@H](COP(=O)(O)O[C@H]%11[C@@H](O)[C@H](n%12cnc%13c(N)ncnc%13%12)O[C@@H]%11COP(=O)(O)O[C@H]%11[C@@H](O)[C@H](n%12ccc(N)nc%12=O)O[C@@H]%11COP(=O)(O)O[C@@H]%11[C@H](O)[C@@H](COP(=O)(O)O[C@H]%12[C@@H](O)[C@H](n%13cnc%14c(=O)[nH]c(N)nc%14%13)O[C@@H]%12COP(=O)(O)O)O[C@H]%11n%11cnc%12c(=O)[nH]c(N)nc%12%11)O[C@H]%10n%10cnc%11c(=O)[nH]c(N)nc%11%10)O[C@H]9n9cnc%10c(=O)[nH]c(N)nc%109)O[C@H]8n8cnc9c(=O)[nH]c(N)nc98)O[C@H]7n7cnc8c(=O)[nH]c(N)nc87)O[C@H]6n6cnc7c(=O)[nH]c(N)nc76)O[C@H]5n5cnc6c(=O)[nH]c(N)nc65)O[C@H]4n4cnc5c(=O)[nH]c(N)nc54)O[C@H]3n3cnc4c(N)ncnc43)O2)c(=O)[nH]c1=O | Stable | Active | Active
2 | NCCN(CCN)CCNC(=O)Cc1cn([C@H]2C[C@H](OP(=O)(O)OC[C@H]3O[C@@H](n4cc(CC(=O)NCCN(CCN)CCN)c(=O)[nH]c4=O)C[C@@H]3O)[C@@H](COP(=O)(O)O[C@@H]3[C@H](O)[C@@H](COP(=O)(O)O[C@H]4[C@@H](O)[C@H](n5cnc6c(N)ncnc65)O[C@@H]4COP(=O)(O)O[C@H]4[C@@H](O)[C@H](n5ccc(N)nc5=O)O[C@@H]4COP(=O)(O)O[C@H]4[C@@H](O)[C@H](n5cnc6c(N)ncnc65)O[C@@H]4COP(=O)(O)O[C@@H]4[C@H](O)[C@@H](COP(=O)(O)O[C@@H]5[C@H](O)[C@@H](COP(=O)(O)O[C@H]6[C@@H](O)[C@H](n7ccc(=O)[nH]c7=O)O[C@@H]6COP(=O)(O)O[C@@H]6[C@H](O)[C@@H](COP(=O)(O)O[C@@H]7[C@H](O)[C@@H](COP(=O)(O)O[C@H]8[C@@H](O)[C@H](n9ccc(=O)[nH]c9=O)O[C@@H]8COP(=O)(O)O[C@@H]8[C@H](O)[C@@H](COP(=O)(O)O[C@H]9[C@@H](O)[C@H](n%10ccc(N)nc%10=O)O[C@@H]9COP(=O)(O)O[C@@H]9[C@H](O)[C@@H](COP(=O)(O)O[C@H]%10[C@@H](O)[C@H](n%11ccc(=O)[nH]c%11=O)O[C@@H]%10COP(=O)(O)O[C@@H]%10[C@H](O)[C@@H](COP(=O)(O)O[C@H]%11[C@@H](O)[C@H](n%12cnc%13c(N)ncnc%13%12)O[C@@H]%11COP(=O)(O)O[C@H]%11[C@@H](O)[C@H](n%12ccc(N)nc%12=O)O[C@@H]%11COP(=O)(O)O[C@@H]%11[C@H](O)[C@@H](COP(=O)(O)O[C@H]%12[C@@H](O)[C@H](n%13cnc%14c(=O)[nH]c(N)nc%14%13)O[C@@H]%12COP(=O)(O)O)O[C@H]%11n%11cnc%12c(=O)[nH]c(N)nc%12%11)O[C@H]%10n%10cnc%11c(=O)[nH]c(N)nc%11%10)O[C@H]9n9cnc%10c(=O)[nH]c(N)nc%109)O[C@H]8n8cnc9c(=O)[nH]c(N)nc98)O[C@H]7n7cnc8c(=O)[nH]c(N)nc87)O[C@H]6n6cnc7c(=O)[nH]c(N)nc76)O[C@H]5n5cnc6c(=O)[nH]c(N)nc65)O[C@H]4n4cnc5c(=O)[nH]c(N)nc54)O[C@H]3n3cnc4c(N)ncnc43)O2)c(=O)[nH]c1=O | Stable | Active | Active
3 | Cc1cn([C@H]2C[C@H](OP(=O)(O)OC[C@H]3O[C@@H](n4cc(C)c(=O)[nH]c4=O)C[C@@H]3O)[C@@H](COP(=O)(O)O[C@@H]3[C@H](O)[C@@H](COP(=O)(O)O[C@H]4[C@@H](O)[C@H](n5cnc6c(N)ncnc65)O[C@@H]4COP(=O)(O)O[C@H]4[C@@H](O)[C@H](n5ccc(N)nc5=O)O[C@@H]4COP(=O)(O)O[C@H]4[C@@H](O)[C@H](n5cnc6c(N)ncnc65)O[C@@H]4COP(=O)(O)O[C@@H]4[C@H](O)[C@@H](COP(=O)(O)O[C@@H]5[C@H](O)[C@@H](COP(=O)(O)O[C@H]6[C@@H](O)[C@H](n7ccc(=O)[nH]c7=O)O[C@@H]6COP(=O)(O)O[C@@H]6[C@H](O)[C@@H](COP(=O)(O)O[C@@H]7[C@H](O)[C@@H](COP(=O)(O)O[C@H]8[C@@H](O)[C@H](n9ccc(=O)[nH]c9=O)O[C@@H]8COP(=O)(O)O[C@@H]8[C@H](O)[C@@H](COP(=O)(O)O[C@H]9[C@@H](O)[C@H](n%10ccc(N)nc%10=O)O[C@@H]9COP(=O)(O)O[C@@H]9[C@H](O)[C@@H](COP(=O)(O)O[C@H]%10[C@@H](O)[C@H](n%11ccc(=O)[nH]c%11=O)O[C@@H]%10COP(=O)(O)O[C@@H]%10[C@H](O)[C@@H](COP(=O)(O)O[C@H]%11[C@@H](O)[C@H](n%12cnc%13c(N)ncnc%13%12)O[C@@H]%11COP(=O)(O)O[C@H]%11[C@@H](O)[C@H](n%12ccc(N)nc%12=O)O[C@@H]%11COP(=O)(O)O[C@@H]%11[C@H](O)[C@@H](COP(=O)(O)O[C@H]%12[C@@H](O)[C@H](n%13cnc%14c(=O)[nH]c(N)nc%14%13)O[C@@H]%12COP(=O)(O)O)O[C@H]%11n%11cnc%12c(=O)[nH]c(N)nc%12%11)O[C@H]%10n%10cnc%11c(=O)[nH]c(N)nc%11%10)O[C@H]9n9cnc%10c(=O)[nH]c(N)nc%109)O[C@H]8n8cnc9c(=O)[nH]c(N)nc98)O[C@H]7n7cnc8c(=O)[nH]c(N)nc87)O[C@H]6n6cnc7c(=O)[nH]c(N)nc76)O[C@H]5n5cnc6c(=O)[nH]c(N)nc65)O[C@H]4n4cnc5c(=O)[nH]c(N)nc54)O[C@H]3n3cnc4c(N)ncnc43)O2)c(=O)[nH]c1=O | – | Active | Active
